Screening results (PubChem)
A selection: hits, their analogues and other compounds. The true share with any hit is near 1.5%.
S100A4 MyoIIA – blocks human S100A4 binding to myosin IIA peptide; P26447; S100A4/TAMRA-MyoIIA peptide fluorescence polarization; inhibition, % at 10.7 µM; 360,000 compounds, 0.14% hits; AID 652163;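 active = mean inhibition of at least 70% across replicates, with every replicate also reaching that level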
Target sequence (P26447 whole entry, looked up): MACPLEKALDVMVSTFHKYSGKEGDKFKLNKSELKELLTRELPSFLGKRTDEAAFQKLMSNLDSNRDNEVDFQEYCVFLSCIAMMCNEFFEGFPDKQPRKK
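Material: S100A4 monomer protein / Buffer or medium: 50 mM HEPES pH 7.2, 10 mM CaCl2, 100 mM KCl / Times: 5 min incubation before reading / Benchmarks: neutral control DMSO, positive control TFP / Reagent: labelled myosin peptide probe, 5 nM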
AF4-AF9 inh – blocks AF4 peptide binding to human AF9; P42568; 350,000 compounds, 0.47% hits; AID 651704; inhibition, % at 10 µM; AlphaScreen, biotin-AF4 peptide binding to FLAG-AF9;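 active = every replicate reaching a set inhibition limit, whatever the replicate mean, cut at about 25% in these data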;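 also: 0% = plate neutral control median and 100% = total signal loss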
Target sequence (P42568 whole entry, looked up): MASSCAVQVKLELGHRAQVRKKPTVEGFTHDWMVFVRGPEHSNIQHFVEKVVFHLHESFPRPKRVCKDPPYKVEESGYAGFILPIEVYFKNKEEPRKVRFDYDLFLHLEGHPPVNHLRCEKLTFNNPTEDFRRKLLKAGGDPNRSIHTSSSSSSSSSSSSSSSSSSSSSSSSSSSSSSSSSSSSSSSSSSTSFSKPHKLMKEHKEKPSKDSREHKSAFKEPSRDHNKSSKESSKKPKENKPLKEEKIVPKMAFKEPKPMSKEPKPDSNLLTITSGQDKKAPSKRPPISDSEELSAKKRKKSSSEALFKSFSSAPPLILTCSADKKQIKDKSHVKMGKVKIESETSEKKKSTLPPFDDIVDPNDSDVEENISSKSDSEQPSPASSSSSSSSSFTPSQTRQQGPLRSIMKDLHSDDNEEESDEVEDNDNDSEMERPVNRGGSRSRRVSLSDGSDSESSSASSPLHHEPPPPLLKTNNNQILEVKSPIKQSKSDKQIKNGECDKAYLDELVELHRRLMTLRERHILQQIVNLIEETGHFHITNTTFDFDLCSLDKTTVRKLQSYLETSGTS
INS-1E GSIS act – GLuc luminescence reporter in INS-1E cells, primary screen for activators of glucose-dependent secretion of insulin; INS-1E GLuc reporter insulin secretion, 2-3 h; activation, % at 16.6 µM; 370,000 compounds, 0.61% hits; AID 743287;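 active = lowest replicate activation of at least 40%, so every replicate reaches that level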;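 also: 0% = median of neutral control wells and 100% = median of IBMX positive control wells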
RAD52 inh – RAD52 (human) annealing inhibition; P43351; 360,000 compounds, 0.46% hits; inhibition, % at 18.7 µM; recombinant RAD52 DNA annealing, FRET fluorescence; AID 651710;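 active = every replicate showing at least 50% inhibition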
ERAP1 HTS inh – ERAP1 (human) enzyme inhibition; Q9NZ08; recombinant ERAP1, Leu-AMC fluorescence, 60 min; inhibition, % at 10.7 µM; 340,000 compounds, 0.15% hits; AID 652197;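 active = mean replicate inhibition of at least 30%, or all replicates individually reaching that 30% level; inactive = mean below 30% and not every replicate reaching it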;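 also: 0% = neutral control wells and 100% = L-leucinethiol positive control wells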
An asterisk follows results filed as active; nt = no result given; ! = not confirmed by another sample.

SMILES | S100A4 MyoIIA | AF4-AF9 inh | INS-1E GSIS act | RAD52 inh | ERAP1 HTS inh
Cn1c(=O)[nH]c(=O)c2c1nc(N1CCCCCC1)n2CC(N)=O | -1.3 | nt | 0.4 | -17.2 | 1.4
O=C(COC(=O)CNC(=O)c1ccc(Cl)cc1)Nc1ccc(Cl)cn1 | -3.7 | -2.7 | 18.2 | 2.5 | -8.9
CN(C)CC#Cc1ccc([C@@H]2[C@H]3CN(CC4CC4)CCCCN3[C@H]2CO)cc1 | -7.2 | 26.3* | 17.6 | 73.7* | 0.4
CCCN(C)C[C@H]1Oc2cc(C#Cc3cccc(OC)c3)ccc2S(=O)(=O)N([C@H](C)CO)C[C@H]1C | nt | nt | -1.3 | nt | nt
COCCN1CCN(c2cc(-c3ccccc3)nc3cc(-c4cccc(F)c4)nn23)CC1 | nt | nt | -26.8 | nt | nt
COc1ccc(-c2nc(CS(=O)CC(=O)NC(C)CCc3ccccc3)c(C)o2)cc1OC (stereo not given) | 2.1 | -1.1 | 49.3* | -5.8 | 3.6
O=S(=O)(Cc1ccccc1)NCC[C@@H]1CC[C@@H](NS(=O)(=O)c2ccc(F)cc2)[C@H](CO)O1 | nt | nt | -2.1 | nt | nt
CC1CCCCN1CCCNC(=O)C1CCN(c2nc3ccccc3o2)CC1 (stereo not given) | -3.2 | 2.0 | 4.8 | -9.5 | 5.4
COc1cccc(S(=O)(=O)Nc2ccc3c(c2)[C@H]2C[C@H](CC(=O)NCc4ccccc4F)O[C@@H](CO)[C@H]2O3)c1 | 5.9 | 3.1 | 3.5 | 3.7 | 1.7
Oc1cc(Nc2cccnc2)cc2cccnc12 | 2.4 | 39.5* | -16.1 | -25.7 | -0.6
C[C@H](CO)N1C[C@H](C)[C@H](CN(C)C)Oc2ccc(NC(=O)CCN3CCOCC3)cc2C1=O | -2.0 | 0.3 | 4.3 | -6.2 | -0.3
C[C@H](CO)N1C[C@H](C)[C@@H](CN(C)C(=O)Nc2ccccc2C(F)(F)F)OCc2ccccc2-c2ccccc2C1=O | nt | nt | -13.2 | nt | nt
COc1cccc(NC(=O)N[C@@H]2C=C[C@H](CC(=O)Nc3ccc(-c4ccccc4)cc3)O[C@@H]2CO)c1 | 26.8 | -16.5 | -21.1 | -23.2 | 2.3
O=C(O)[C@@H]1[C@@H](CO)[C@@H]2Cn3c(ccc(-c4ccc(F)cc4)c3=O)[C@@H]2N1C(=O)Nc1ccccc1 | nt | nt | -9.8 | nt | nt
COc1ccc(C2=NN(C(=O)c3ccco3)C(c3cccs3)C2)cc1OC (stereo not given) | -4.8 | 5.8 | 80.9* | -9.4 | 4.1
C[C@H]1CN(C)C(=O)c2cccc(N)c2O[C@H]1CN(C)C(=O)OC(C)(C)C | nt | nt | -5.5 | nt | nt
Cc1nc2ccccc2c(=O)n1/N=C/c1ccco1 | -2.1 | -0.6 | nt | -10.1 | 4.8
Cn1ccnc1SCC(=O)NC1CCCC1 | -1.3 | 1.0 | 10.3 | -2.0 | 31.1*
CNC[C@@H]1Oc2cc(-c3cncnc3)ccc2S(=O)(=O)N([C@H](C)CO)C[C@H]1C | -6.1 | 2.5 | -2.5 | -104.5 | 2.3
C[C@H]1CC=CC[C@H](c2ccc3c(c2)OCO3)NC(=O)[C@H](Cc2ccccc2)N(C)C(=O)c2ccccc2O1 (mixture of isomers) | nt | nt | -13.0 | nt | nt
CN1CCN(/N=C/c2ccc(-c3ccccc3)cc2)CC1 | 2.1 | 34.8* | 17.0 | -2.7 | 2.5
CCOC(=O)Cn1c(=NC(=O)c2nc3ccccc3s2)sc2cc(S(N)(=O)=O)ccc21 | nt | nt | 67.5* | nt | nt
COc1ccc(CCNC(=O)Cc2ccc3c(c2)OCO3)cc1OC | nt | nt | 102.4* | nt | nt
CCc1nc(Sc2nnnn2-c2ccccc2)c2c3c(sc2n1)CCCC3 | -4.7 | 46.7* | 6.4 | -3.7 | 1.2
C[C@@H]1CN([C@@H](C)CO)C(=O)c2c(c3ccccc3n2C)-c2ccccc2CO[C@@H]1CN(C)Cc1ccc2c(c1)OCO2 | 29.5 | 5.2 | 5.5 | 22.8 | -2.6
SMILES | S100A4 MyoIIA | AF4-AF9 inh | INS-1E GSIS act | RAD52 inh | ERAP1 HTS inh
COc1cccc(C(=O)Nc2cc(C)c3c(=O)oc4ccccc4c3n2)c1 | -5.4 | 42.9* | nt | -28.3 | -3.5
O=C(NC[C@H]1CC[C@H]2[C@H](CN2Cc2cccc(Cl)c2)O1)C1CCOCC1 | -4.3 | -4.2 | nt | -18.3 | -0.6
C[C@@H]1CN([C@@H](C)CO)C(=O)c2cc(N(C)C)ccc2O[C@@H](C)CCCCO[C@@H]1CN(C)Cc1ccc(C(F)(F)F)cc1 | 9.6 | 39.1* | 0.5 | -16.6 | 0.1
CC1Oc2ccccc2N(CC(=O)N2CCCCC2)C1=O (stereo not given) | -7.6 | 30.4* | 20.9 | 0.1 | 1.3
COc1cccc(-c2nnn(CC(=O)O)n2)c1 | nt | nt | 75.9* | nt | nt
CCOC(=O)c1nnn(CC(=O)Nc2ccccc2)c1C(=O)OCC | -7.9 | 0.1 | 8.0 | -6.1 | 42.6*
C/C=C/c1ccc(C2[C@H]3CNC[C@@H]2N3S(=O)(=O)c2ccccc2C)cc1 (stereo not given in full) | 100.7*! | 5.2 | -4.1 | -87.3 | -2.8
O=C1CC(=O)Nc2cc(S(=O)(=O)NCc3cccs3)ccc2N1 | -0.3 | -1.0 | 41.4* | -14.6 | 1.5
COc1cccc(CN2C[C@@H]3N[C@H](C2)C3c2ccc(-c3ccc(C#N)cc3)cc2)c1 (stereo not given in full) | -10.2 | 5.0 | -26.8 | 71.1*! | -3.1
CCNC(=S)NNC(=O)CCc1nc2cc(Cl)ccc2n(Cc2ccccc2)c1=O | 5.2 | 2.5 | 10.4 | -23.5 | -8.5
CCc1ccc(OCC(=O)NC(=S)Nc2ccc(C)cc2C)c(Br)c1 | nt | nt | 40.5* | nt | nt
CC(C)NC(=O)c1c(O)c2cccc3c2n(c1=O)CCC3 | 0.1 | -5.9 | 59.9 | -10.6 | 3.6
CCCC#Cc1ccc([C@H]2[C@@H](CO)N3C(=O)CN(C(=O)Nc4cc(F)ccc4F)C[C@@H]23)cc1 | nt | nt | -16.3 | nt | nt
COc1ccc(C2=NN(C(=O)CCCC(=O)O)C(c3cccs3)C2)cc1OC (stereo not given) | -1.9 | 6.3 | 103.8* | -26.1 | 0.3
COc1ccc2c3c(n(C)c2c1)[C@H](CO)N(C)CC31CCN(C(=O)C2CCC2)CC1 | nt | nt | -6.0 | nt | nt
CCC(C)N1CCC2(CC1)N=c1c(c3c4c5c(C)c(O)c3c(O)c1=NC(=O)C(C)=CC=C[C@H](C)[C@H](O)[C@@H](C)[C@@H](O)[C@@H](C)[C@H](OC(C)=O)[C@H](C)[C@@H](OC)C=CO[C@@](C)(O5)C4=O)N2 (stereo not given in full) | -0.3 | 27.0* | nt | 14.1 | -0.1
COc1ccc(NC(=O)N(C)C[C@H]2Oc3c(NS(=O)(=O)c4cccs4)cccc3C(=O)N([C@@H](C)CO)C[C@H]2C)cc1 | -6.3 | 1.4 | -17.3 | -0.2 | 3.3
COc1ccc(CN2CC3(CCN(Cc4ccccn4)CC3)c3c(n(C)c4cc(OC)ccc34)[C@H]2CO)cc1 | nt | nt | -19.7 | nt | nt
COc1ccc(NC(=O)N2CCCCN3[C@H](CO)[C@@H](c4ccc(C#Cc5ccccc5)cc4)[C@@H]3C2)cc1 | -7.5 | -6.6 | nt | 71.2* | -0.6
O=C(Cc1ccncc1)Nc1ccc2c(c1)[C@H]1C[C@H](CC(=O)N3CCc4ccccc4C3)O[C@H](CO)[C@H]1O2 | -26.5 | 25.2* | 5.1 | -3.7 | 0.3
CN1CCN(/N=C/c2c3ccccc3c(Cl)c3ccccc23)CC1 | 5.2 | 25.3* | 9.2 | 5.9 | -1.6
COc1ccc(NC(=O)O[C@H]2[C@H](OC(=O)Nc3ccc4c(c3)OCO4)[C@H](OC(=O)Nc3ccc4c(c3)OCO4)[C@@H](OC)O[C@@H]2CO)cc1 | 0.5 | 20.9 | nt | 18.4 | 0.0
Cc1cccc(-c2cccc3[nH]c4c(c23)CCN2C(=O)[C@H]3[C@H](C)ON(C)[C@H]3C[C@@H]42)c1 | -29.1 | nt | 9.4 | -101.1 | 1.9
COc1ccc(NC(=O)c2cc3c(Cl)nc4ccccc4c3s2)cc1OC | 35.9 | -2.2 | 5.4 | -8.0 | 1.8
